In the library only some 2.1% were active in any assay of this set; here they are far more common.
ARNT TACC3 PPI: disruptors of ARNT/TACC3 protein interaction, primary screen, biochemical, AlphaScreen, single concentration | Transforming acidic coiled-coil-containing protein 3 (Homo sapiens), Q9Y6A5 | AlphaScreen His-ARNT PAS-B/GST-TACC3 binding, luminescence; TACC3 fragment carries E629A point mutation | inhibition, % at 9.99 µM | hit rate 0.66% among 390,000 | AID 623870, 2012;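 active = mean inhibition of replicates at least 50% and at least half of replicates each reaching 50%; inconclusive = half or more replicates reach 50% but mean below 50%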
CAL PDZ FP-1: CAL PDZ peptide-binding inhibitors, primary screen, biochemical, fluorescence polarization, Cer-tagged CAL PDZ, HTS; Golgi-associated PDZ and coiled-coil motif-containing protein (Homo sapiens), Q9HD26; hit rate 0.02% among 330,000; purified CAL PDZ, TMR-peptide fluorescence polarization, 1 h; inhibition, % at 20 µM;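 active = highest replicate inhibition of at least 40%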
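Material: tagged CAL PDZ protein CerCALP, purified; buffer or medium: sodium phosphate/NaCl buffer pH 7.4 with TCEP, IgG, Thesit; also added: fluorescent TMR peptide probe; schedule: 1 h incubation at room temperature before polarization reading; technique: fluorescence polarization from S- and P-plane intensities, G-factor corrected; control set: unlabelled peptide and DMSO controls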
CAL PDZ FP-2: untagged CAL PDZ binding inhibitors, primary screen, biochemical, fluorescence polarization, HTS; inhibition, % at 24.9 µM; purified CAL PDZ, TMR-peptide fluorescence polarization, 1 h; hit rate 0.92% among 300,000; AID 602252, 2012; Golgi-associated PDZ and coiled-coil motif-containing protein (Homo sapiens), Q9HD26;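 active = mean inhibition of at least 30% with at least half of replicates also reaching 30%; inconclusive = no clear call, values can overlap the other calls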
SR-BI uptake up: activators of SR-BI mediated DiI-HDL uptake, primary screen, ldlA[mSR-BI] CHO cells, DiI fluorescence; hit rate 0.096% among 320,000; AID 504775, 2011; activation, % at 12.5 µM; 3 h; 100 = double the neutral-control signal;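 active = mean replicate activation of at least 60% and every replicate at or above 60%; inconclusive = mean or all-replicate condition met, but not both; inactive = mean below 60% and not all replicates reaching 60%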
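Assay system: CHO ldlA[mSR-BI] cells, LDL receptor-null, SR-BI overexpressing; medium: Ham's F12 with 0.5% BSA, HEPES 25 mM, pH 7.4; also added: DiI-HDL 10 µg/mL; timing: 3 h uptake period with compound, 37 °C; signal: DiI fluorescence, bottom read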
SR-BI HDL uptake: inhibitors of SR-BI mediated HDL lipid uptake, primary screen, ldlA[mSR-BI] cells, fluorescence, single point; Scavenger receptor class B member 1 (Mus musculus), Q61009; hit rate 0.96% among 320,000; ldlA[mSR-BI] CHO cells, DiI-HDL uptake fluorescence, 3 h; inhibition, % at 12.5 µM;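 active = mean replicate inhibition of at least 70% and a set share of replicates each scoring 70 or more; inconclusive = meets just one of the two criteria; inactive = fails both criteria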
Target sequence (Q61009 whole entry, looked up): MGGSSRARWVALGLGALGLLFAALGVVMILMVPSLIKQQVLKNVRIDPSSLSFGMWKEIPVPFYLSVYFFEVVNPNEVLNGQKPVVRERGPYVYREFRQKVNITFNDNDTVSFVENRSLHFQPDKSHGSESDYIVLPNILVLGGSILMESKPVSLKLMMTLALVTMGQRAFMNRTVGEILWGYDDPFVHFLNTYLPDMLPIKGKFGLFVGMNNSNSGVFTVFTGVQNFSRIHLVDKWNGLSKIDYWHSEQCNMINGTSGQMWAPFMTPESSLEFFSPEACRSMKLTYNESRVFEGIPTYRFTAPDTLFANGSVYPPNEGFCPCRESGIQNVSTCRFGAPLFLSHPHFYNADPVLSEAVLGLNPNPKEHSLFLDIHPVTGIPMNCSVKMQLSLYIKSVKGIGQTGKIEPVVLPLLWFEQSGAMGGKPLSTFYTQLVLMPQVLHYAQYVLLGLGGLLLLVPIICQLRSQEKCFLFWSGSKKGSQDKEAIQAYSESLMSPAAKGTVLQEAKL
miR122 inh: miR-122 Renilla sensor signal increase in Huh7, primary screen, miR-122 inhibitor project, cell-based, single point, plate reader. Huh7 miR-122 Renilla luciferase sensor, 48 h; neutral wells = 0, positive control = 100. activation (reporter increase), % at 12.5 µM. hit rate 0.3% among 340,000. AID 602342, 2012;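 active = mean replicate activation score at least 90 and every replicate individually at or above 90; inconclusive = only one of the two criteria met; inactive = neither criterion met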;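 also: higher luciferase means less miR-122 activity so hits act as miR-122 inhibitors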
Numbers stand for hits; - = inactive; ? = inconclusive; . = no result given; [ ] = dose if it differs, or a comment.

SMILES	ARNT TACC3 PPI	CAL PDZ FP-1	CAL PDZ FP-2	SR-BI uptake up	SR-BI HDL uptake	miR122 inh
COc1cc(/C=N/n2c(C)nc3ccccc3c2=O)ccc1O	-	-	-	507	-	-
Cc1ccc(CSc2ccc3nnc(-c4ccccn4)n3n2)cc1	-	-	-	-	-	.
COc1ccc(C(=O)Nc2cc3c4c(c2)C(C)C(=O)N4CCC3)cc1OC (stereo not drawn)	-	-	-	-	79	-
O=C(CSc1nnc(CNC(=O)c2ccccc2F)o1)NCCc1ccccc1	-	-	-	-	-	-
CC(=O)N(C)C[C@H]1Oc2ncc(-c3cccc(C#N)c3)cc2C(=O)N([C@H](C)CO)C[C@H]1C	-	.	.	.	.	-
CN(C)CCN(C(=O)c1ccc(Br)s1)c1nc2cc3c(cc2s1)OCCO3	-	-	-	-	-	-
C[C@@H]1CN([C@@H](C)CO)C(=O)CCCn2cc(nn2)CO[C@@H]1CN(C)Cc1ccc(O)cc1	-	.	.	.	.	-
CC(=O)Nc1cccc(Oc2nc(-c3ccccn3)nc3ccccc23)c1	48	-	.	-	-	-
S=c1[nH]nc(-c2ccccn2)n1/N=C/c1ccc(Cl)c(Cl)c1	.	.	.	.	.	-
C[C@]12CCC3C4(C=CC5(C=C4C(=O)C4CCCCC4)C[C@@H](O)CC[C@]35C)C1CC[C@@]2(O)CN1CCC(n2c(=O)[nH]c3ccccc32)CC1 (stereo partly drawn)	-	.	.	.	.	.
O=C(Nc1ccccc1F)N1C[C@@H]2[C@H](c3ccccc31)[C@@H](CO)N2C(=O)C1CCCC1	-	.	.	.	.	130[16.7 µM]
COc1ccc(/C=C/C(=O)Nc2cccc(N3CCOCC3)c2)cc1OC	-	-	-	-	75.6	.
CC(C)NC(=O)Nc1cccc2c1O[C@@H](CN(C)C(=O)Nc1ccc(C(F)(F)F)cc1)[C@@H](C)CN([C@@H](C)CO)C2=O	-	.	.	.	.	-
C[C@@H]1CN([C@H](C)CO)C(=O)c2cc(NS(=O)(=O)c3ccc(F)cc3)ccc2O[C@H]1CN(C)S(C)(=O)=O	.	.	.	.	.	-
CN(C)S(=O)(=O)c1ccc(N2CCOCC2)nc1	-	-	.	-	-	-
O=C(Nc1ccccc1-c1nnn(CC(=O)N2CCc3ccccc3C2)n1)C1CCC1	-	-	-	-	-	-
Cc1ccc(C(=O)Nc2ccccc2C(=O)O)cc1S(=O)(=O)Nc1ccccc1	-	-	-	-	-	92
COc1ccc(CNC(=O)Cn2cc([N+](=O)[O-])cn2)cc1	-	-	.	-	-	-
O=C(COC(=O)c1ccc([N+](=O)[O-])o1)NC1CCS(=O)(=O)C1 (stereo not drawn)	31	-	-	-	-	.
COC(=O)C1=C(N)OC2=C(C(=O)CC(C)(C)C2)C1c1cccs1 (stereo not drawn)	-	-	-	822	-	-
CC1=C(C(=O)c2ccccc2)C(c2cccc([N+](=O)[O-])c2)NC(=S)N1 (stereo not drawn)	-	-	-	-	-	.
C/C=C/c1cnc2c(c1)C(=O)N([C@H](C)CO)C[C@H](C)[C@H](CN(C)C(=O)Cc1ccccc1)O2	-	.	.	.	.	-
COc1cc(CNCc2ccccn2)ccc1OCC(N)=O	49	-	-	-	-	-
S=C(Nc1ccc2nsnc2c1)NC1CCCCC1	25	-	-	-	-	.
Cc1ccccc1N1CCN(C2CCCN(C(=O)c3csc(C(C)C)n3)C2)CC1 (stereo not drawn)	-	-	54	-	-	-
SMILES	ARNT TACC3 PPI	CAL PDZ FP-1	CAL PDZ FP-2	SR-BI uptake up	SR-BI HDL uptake	miR122 inh
O=c1[nH]c2ccccc2cc1CN(CC1CCCO1)S(=O)(=O)c1ccccc1 (stereo not drawn)	-	-	66	-	-	-
O=[N+]([O-])c1ccc(Sc2nccn2Cc2ccccc2)cc1	-	-	30	-	-	-
O=C(C[C@@H]1CC[C@H]2[C@@H](COC[C@@H](O)CN2S(=O)(=O)c2cccc(Cl)c2)O1)NCCCN1CCOCC1	-	.	.	.	.	-
COc1cccc(NC(=O)CCC(=O)Nc2cc(OC)c(NC(=O)c3cccs3)cc2OC)c1	50	-	-	-	-	-
O=C1C(C=NCc2ccccn2)=C(O)c2ccccc21	66	-	-	-	-	-
O=C(N[C@@H]1CC[C@@H](CCNS(=O)(=O)c2ccccc2)O[C@H]1CO)c1cccc(F)c1	-	.	.	.	.	.
COc1ccc(C)cc1S(=O)(=O)N1CCCC(C(=O)NC2CC2)C1 (stereo not drawn)	-	-	36.0	-	-	-
COc1cccc(CN2CC(C(=O)NCCCc3ccc(C)cc3)CCC2=O)c1 (stereo not drawn)	-	-	100.0	-	-	-
CN(C(=O)c1ccccc1)C1(C)CCS(=O)(=O)C1 (stereo not drawn)	.	-	-	-	-	-
C=CCOc1ccc2cccc(/C=N/NC(=O)c3cc4cc([N+](=O)[O-])ccc4s3)c2c1	-	-	-	-	77	-
CO[C@H]1CN(C)C(=O)c2ccc(NC(=O)Nc3cccc(F)c3)cc2OC[C@H](C)N(C(=O)Nc2c(C)noc2C)C[C@@H]1C	-	.	.	.	.	.
Cc1c(Cl)cccc1NC(=O)c1ncn[nH]1	73	-	-	.	.	-
CC(=O)Nc1ccc(C(=O)N/N=C/c2cc(Br)cc(Br)c2O)cc1	-	-	-	-	135.1	-
O=S(=O)(N[C@H]1CC[C@@H](CCn2cc(-c3cccnc3)nn2)O[C@H]1CO)c1ccc(F)cc1	-	.	.	.	.	.
O=Cc1c(Sc2ccccn2)nc2ccccn2c1=O	-	-	-	-	77.3	-
CN(C(=O)c1cc2ccccc2oc1=O)C1(C)CCS(=O)(=O)C1 (stereo not drawn)	-	-	47	-	-	-
COc1ccc(OC)c(S(=O)(=O)N2CCC3(CC2)OCCN3S(=O)(=O)c2cccs2)c1	-	-	-	-	-	107.4
CO[C@H]1CN(C)C(=O)c2ccc(NC(=O)C3CC3)cc2OC[C@@H](C)N(Cc2ccncc2)C[C@@H]1C	-	.	.	.	.	.
C/C(=N\NC(=O)c1ccc(Cl)cc1)c1ccccn1	82	-	-	-	-	.
COc1ccc(OCC(=O)NNC(=O)c2ccccn2)cc1	67	-	.	-	-	.
